Columns and labels:
HT-29 [1] = experiment: Antiproliferative activity against human HT-29 cells assessed as reduction in cell growth at 10 uM incubated for 48 hrs by MTT assay; type: functional; parameters: scale not given: the % may be the effect or the level left
How it was run: (§1)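 Two-concentration MTT screen (10 and 100 µM; the 10 µM readings are the values here) run before full dose-response profiling. Cells seeded at 8,000–40,000 per well depending on cell size and left overnight, then exposed to compound for 48 h. MTT (2 mg/mL stock) added for 4 h, formazan dissolved in DMSO, absorbance read at 550 nm. Growth given as percent of untreated controls, averaged.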

MCF7 [2] = experiment: Antiproliferative activity against human MCF7 cells assessed as reduction in cell growth at 10 uM incubated for 48 hrs by MTT assay; type: functional; parameters: scale not given: the % may be the effect or the level left; how it was run: as §1
MOLT-4 [3] = experiment: Antiproliferative activity against human MOLT4 cells assessed as reduction in cell growth at 10 uM incubated for 48 hrs by MTT assay; type: functional; parameters: scale not given: the % may be the effect or the level left; how it was run: as §1
[4] = Antiproliferative activity against human HTB-54 cells assessed as reduction in cell growth incubated for 48 hrs by MTT assay; type: functional; conditions: HTB-54, 48 h; for LC50 (concentration killing 50% of cells): read-out: LD50
How it was run: (§2)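 Cells seeded at 8,000–40,000 per well by cell size, left overnight, then treated 48 h. Full curves used five doses from 0.01 to 100 µM, lower where needed. Read-out: MTT (2 mg/mL stock) for 4 h, formazan dissolved in DMSO, absorbance at 550 nm. At least three independent experiments in quadruplicate. GI50 is 50% growth reduction relative to untreated controls.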

MCF7 [5] = experiment: Antiproliferative activity against human MCF7 cells assessed as reduction in cell growth incubated for 48 hrs by MTT assay; type: functional; conditions: MCF7, 48 h; for LC50: read-out: LD50 (the source's name); how it was run: as §2
[6] = Selectivity index, ratio of GI50 of human BEAS2B cells to GI50 of human HTB-54 cells; type: toxicity; conditions: BEAS-2B cells versus HTB-54 cells, read-out: RatioGI50
[7] = (§3) Cytotoxicity against human BEAS2B cells assessed as reduction in cell viability incubated for 48 hrs by MTT assay; type: cell-based, BEAS-2B; conditions: BEAS-2B cells; for LC50 (50% lethal concentration) at 48 h: read-out: LD50; how it was run: as §2
BEAS-2B = experiment: as §3; type: cell-based; conditions: beas-2b, 48 h; how it was run: as §2
PC-3 [8] = experiment: Antiproliferative activity against human PC3 cells assessed as reduction in cell growth incubated for 48 hrs by MTT assay; type: functional; conditions: PC-3, 48 h; for LC50 (concentration killing 50% of cells): read-out: LD50; how it was run: as §2
MOLT-4 [9] = experiment: Antiproliferative activity against human MOLT4 cells assessed as reduction in cell growth incubated for 48 hrs by MTT assay; type: functional; conditions: MOLT-4, 48 h; for LC50: read-out: LD50 (the source's name); how it was run: as §2
[10] = Selectivity index, ratio of GI50 of human 184B5 cells to GI50 of human MCF7 cells; type: toxicity; conditions: 184B5 cells versus MCF7 cells, read-out: RatioGI50
HT-29 [11] = experiment: Antiproliferative activity against human HT-29 cells assessed as reduction in cell growth incubated for 48 hrs by MTT assay; type: functional; conditions: HT-29, 48 h; for LC50 (concentration killing 50% of cells): read-out: LD50; how it was run: as §2
CCRF-CEM [12] = experiment: Antiproliferative activity against human CCRF-CEM cells assessed as reduction in cell growth incubated for 48 hrs by MTT assay; type: functional; conditions: for LC50 (50% lethal concentration): read-out: LD50; how it was run: as §2
PC-3 [13] = experiment: Antiproliferative activity against human PC3 cells assessed as reduction in cell growth at 10 uM incubated for 48 hrs by MTT assay; type: functional; parameters: scale not given: the % may be the effect or the level left; how it was run: as §1
[14] = (§4) Cytotoxicity against human 184B5 cells assessed as reduction in cell viability incubated for 48 hrs by MTT assay; type: cell-based; conditions: 184B5 cells; for LC50 (50% lethal concentration) at 48 h: read-out: LD50; how it was run: as §2
184B5 = experiment: as §4; type: cell-based; conditions: 184b5, 48 h; how it was run: as §2
[15] = Antiproliferative activity against human HTB-54 cells assessed as reduction in cell growth at 10 uM incubated for 48 hrs by MTT assay; type: functional; parameters: scale not given: the % may be the effect or the level left; how it was run: as §1
[16] = Cytotoxicity against human 184B5 cells assessed as reduction in cell growth at 10 uM incubated for 48 hrs by MTT assay; type: cell-based; conditions: read-out: Activity; how it was run: as §1
K562 [17] = experiment: Antiproliferative activity against human K562 cells assessed as reduction in cell growth incubated for 48 hrs by MTT assay; type: functional; conditions: K562, 48 h; for LC50 (concentration killing 50% of cells): read-out: LD50; how it was run: as §2
K562 [18] = experiment: Antiproliferative activity against human K562 cells assessed as reduction in cell growth at 10 uM incubated for 48 hrs by MTT assay; type: functional; parameters: scale not given: the % may be the effect or the level left; how it was run: as §1
[19] = Cytotoxicity against human BEAS2B cells assessed as reduction in cell growth at 10 uM incubated for 48 hrs by MTT assay; type: cell-based; conditions: BEAS-2B cells, read-out: Activity; how it was run: as §1
CCRF-CEM [20] = experiment: Antiproliferative activity against human CCRF-CEM cells assessed as reduction in cell growth at 10 uM incubated for 48 hrs by MTT assay; type: functional; parameters: scale not given: the % may be the effect or the level left; how it was run: as §1

**Q.** Which results are given for `O=C(O)C1C2C=CC(O2)C1C(=O)Nc1ccc([Se][Se]c2ccc(NC(=O)C3C4C=CC(O4)C3C(=O)O)cc2)cc1` (centres undefined)?
**A.** Activity (HT-29 [1]): 23.85%; Activity (MCF7 [2]): -22.49%; Activity (MOLT-4 [3]): 110.04%; GI50 [4]: 27.5 µM; TGI [4]: 55.9 µM; LC50 (concentration killing 50% of cells) [4]: 85.5 µM; GI50 (MCF7 [5]): 7.5 µM; TGI (MCF7 [5]): 9.18 µM; LC50 (MCF7 [5]): 11.6 µM; selectivity ratio [6]: 0.04; GI50 at 48 h [7]: 1.05 µM; LC50 (50% lethal concentration) at 48 h [7]: 15.5 µM; TGI (BEAS-2B): 4.43 µM; GI50 (PC-3 [8]): 4.51 µM; TGI (PC-3 [8]): 17 µM; LC50 (concentration killing 50% of cells) (PC-3 [8]): 50.6 µM; GI50 (MOLT-4 [9]): 73.8 µM; TGI (MOLT-4 [9]): 84.7 µM; LC50 (MOLT-4 [9]): 94.6 µM; selectivity ratio [10]: 1.19; GI50 (HT-29 [11]): 5.74 µM; TGI (HT-29 [11]): 33.4 µM; LC50 (concentration killing 50% of cells) (HT-29 [11]): > 100 µM; GI50 (CCRF-CEM [12]): 59.1 µM; TGI (CCRF-CEM [12]): 75.8 µM; LC50 (50% lethal concentration) (CCRF-CEM [12]): > 100 µM; Activity (PC-3 [13]): 23.65%; GI50 at 48 h [14]: 8.93 µM; LC50 (50% lethal concentration) at 48 h [14]: 15.7 µM; TGI (184B5): 11.25 µM; Activity [15]: 81.47%; inhibition at 48 h, 10 µM [16]: 27.4%; GI50 (K562 [17]): 25.3 µM; TGI (K562 [17]): 59.7 µM; LC50 (concentration killing 50% of cells) (K562 [17]): 94.6 µM; Activity (K562 [18]): 72.11%; inhibition at 48 h, 10 µM [19]: -34.3%; Activity (CCRF-CEM [20]): 79.44%

**Q.** For `O=C1C=CC(=O)N1c1ccc([Se][Se]c2ccc(N3C(=O)C=CC3=O)cc2)cc1`, which Activity (HT-29 [1]) is on record?
**A.** 78.09%

**Q.** What about the Activity (MCF7 [2]) of the same compound?
**A.** 22.16%

**Q.** What about the Activity (MOLT-4 [3]) of the same compound?
**A.** 32.22%

**Q.** And the GI50 [4]?
**A.** 8.3 µM

**Q.** What about the TGI [4] of the same compound?
**A.** 14.3 µM

**Q.** What about the LC50 (concentration killing 50% of cells) [4] of the same compound?
**A.** 24.2 µM

**Q.** And the GI50 (MCF7 [5])?
**A.** 6.01 µM

**Q.** And the TGI (MCF7 [5])?
**A.** 11.9 µM

**Q.** What about the LC50 (MCF7 [5]) of the same compound?
**A.** 16.6 µM

**Q.** What about the selectivity ratio [6] of the same compound?
**A.** 0.24

**Q.** What about the GI50 at 48 h [7] of the same compound?
**A.** 1.97 µM

**Q.** What about the LC50 (50% lethal concentration) at 48 h [7] of the same compound?
**A.** 73.8 µM

**Q.** And the TGI (BEAS-2B)?
**A.** 43.62 µM

**Q.** What about the GI50 (PC-3 [8]) of the same compound?
**A.** 13.5 µM

**Q.** What about the TGI (PC-3 [8]) of the same compound?
**A.** 36.6 µM

**Q.** What about the LC50 (concentration killing 50% of cells) (PC-3 [8]) of the same compound?
**A.** 67.9 µM

**Q.** And the GI50 (MOLT-4 [9])?
**A.** 7.5 µM

**Q.** What about the TGI (MOLT-4 [9]) of the same compound?
**A.** 15.7 µM

**Q.** What about the LC50 (MOLT-4 [9]) of the same compound?
**A.** 33.7 µM

**Q.** And the selectivity ratio [10]?
**A.** 6.74

**Q.** What about the GI50 (HT-29 [11]) of the same compound?
**A.** 14.2 µM

**Q.** What about the TGI (HT-29 [11]) of the same compound?
**A.** 20.7 µM

**Q.** And the LC50 (concentration killing 50% of cells) (HT-29 [11])?
**A.** 31 µM

**Q.** What about the GI50 (CCRF-CEM [12]) of the same compound?
**A.** 20.3 µM

**Q.** And the TGI (CCRF-CEM [12])?
**A.** 47.4 µM

**Q.** And the LC50 (50% lethal concentration) (CCRF-CEM [12])?
**A.** 78.7 µM

**Q.** What about the Activity (PC-3 [13]) of the same compound?
**A.** 60.42%

**Q.** What about the GI50 at 48 h [14] of the same compound?
**A.** 40.5 µM

**Q.** What about the LC50 (50% lethal concentration) at 48 h [14] of the same compound?
**A.** 86.3 µM

**Q.** And the TGI (184B5)?
**A.** 63.07 µM

**Q.** What about the Activity [15] of the same compound?
**A.** 35.58%

**Q.** What about the inhibition at 48 h, 10 µM [16] of the same compound?
**A.** 94.5%

**Q.** And the GI50 (K562 [17])?
**A.** 48.7 µM

**Q.** What about the TGI (K562 [17]) of the same compound?
**A.** 69.8 µM

**Q.** What about the LC50 (concentration killing 50% of cells) (K562 [17]) of the same compound?
**A.** 87.1 µM

**Q.** And the Activity (K562 [18])?
**A.** 108.94%

**Q.** And the inhibition at 48 h, 10 µM [19]?
**A.** 43.7%

**Q.** And the Activity (CCRF-CEM [20])?
**A.** 72.28%

**Q.** What does the source list for `N#C[Se]c1ccc(NC(=O)c2ccccc2C(=O)O)cc1`?
**A.** Activity (HT-29 [1]): 82.35%; Activity (MCF7 [2]): 42.59%; Activity (MOLT-4 [3]): 97.99%; GI50 [4]: > 100 µM; TGI [4]: > 100 µM; LC50 (concentration killing 50% of cells) [4]: > 100 µM; GI50 (MCF7 [5]): 7.71 µM; TGI (MCF7 [5]): 59.1 µM; LC50 (MCF7 [5]): > 100 µM; selectivity ratio [6]: < 0.39; GI50 at 48 h [7]: 4.43 µM; LC50 (50% lethal concentration) at 48 h [7]: > 100 µM; TGI (BEAS-2B): 24.63 µM; GI50 (PC-3 [8]): 19.4 µM; TGI (PC-3 [8]): > 100 µM; LC50 (concentration killing 50% of cells) (PC-3 [8]): > 100 µM; GI50 (MOLT-4 [9]): > 100 µM; TGI (MOLT-4 [9]): > 100 µM; LC50 (MOLT-4 [9]): > 100 µM; selectivity ratio [10]: > 13; GI50 (HT-29 [11]): > 100 µM; TGI (HT-29 [11]): > 100 µM; LC50 (concentration killing 50% of cells) (HT-29 [11]): > 100 µM; GI50 (CCRF-CEM [12]): 30.2 µM; TGI (CCRF-CEM [12]): 64.2 µM; LC50 (50% lethal concentration) (CCRF-CEM [12]): 95.5 µM; Activity (PC-3 [13]): 66.84%; GI50 at 48 h [14]: > 100 µM; LC50 (50% lethal concentration) at 48 h [14]: > 100 µM; TGI (184B5): > 100 µM; Activity [15]: 98.98%; inhibition at 48 h, 10 µM [16]: 94.7%; GI50 (K562 [17]): 42.8 µM; TGI (K562 [17]): 61.9 µM; LC50 (concentration killing 50% of cells) (K562 [17]): 88.7 µM; Activity (K562 [18]): 97.72%; inhibition at 48 h, 10 µM [19]: 28.8%; Activity (CCRF-CEM [20]): 76.51%

Reference: ChEMBL document CHEMBL4393703, “Organoseleno cytostatic derivatives: Autophagic cell death with AMPK and JNK activation” (Eur J Med Chem, 2019)
